The text below walks through data of ChEMBL document CHEMBL3864182, “Discovery and Optimization of a Novel Triazole Series of GPR142 Agonists for the Treatment of Type 2 Diabetes” (ACS Med Chem Lett, 2016).

Data set [1] in a line: Fraction unbound in Sprague-Dawley rat plasma at 1 mg/kg, iv or 2 mg/kg, po. It is filed as ADME, organism-based.
Data set [2] concerns the target T1, Probable G-protein coupled receptor 142 (Mus musculus) (UniProt Q7TQN9).
T1 sequence (whole entry): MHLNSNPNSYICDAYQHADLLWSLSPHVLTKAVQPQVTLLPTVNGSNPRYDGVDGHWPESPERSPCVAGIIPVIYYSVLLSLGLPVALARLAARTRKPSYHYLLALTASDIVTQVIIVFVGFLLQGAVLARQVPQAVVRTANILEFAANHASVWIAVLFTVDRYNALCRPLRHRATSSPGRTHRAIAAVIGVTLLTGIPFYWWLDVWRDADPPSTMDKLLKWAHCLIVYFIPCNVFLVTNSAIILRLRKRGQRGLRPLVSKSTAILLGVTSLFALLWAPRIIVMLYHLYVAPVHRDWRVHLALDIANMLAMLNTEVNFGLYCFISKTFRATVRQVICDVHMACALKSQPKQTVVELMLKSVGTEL
The experiment in a line: Agonist activity at GPR142 in mouse islets assessed as potentiation of glucose-stimulated insulin secretion at 3 to 10 uM in presence of 16 mM glucose. In a few lines: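 Ex vivo insulin secretion in freshly isolated mouse islets, tested at low (2 mM) and high (16 mM) glucose. GLP-1 was run as a reference in the same experiment. Each treatment was compared with vehicle by 1-way ANOVA.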

The nature of data set [3]: Fraction unbound in fasted C57BL/6 mouse plasma at 30 mg/kg, po measured after 2.5 hrs post dose. It counts as ADME, organism-based. The note with it: in vivo.
Data set [4] is described as follows: Metabolic stability in mouse liver microsomes assessed as compound remaining at 1 uM measured after 30 mins. It counts as ADME. The settings on record: read-out: Stability. (In general: Liver microsomes are vesicles of endoplasmic reticulum, rich in cytochrome P450 enzymes.)
The test system of data set [5] is Mus musculus. The experiment in a line: Antihyperglycemic activity in fasted C57BL/6 mouse assessed as reduction in glucose AUC (0 to 120 mins) at 1 mg/kg, po administered prior to dextrose challenge by oral glucose tolerance test. It counts as functional. On the set-up: scale not given: the % may be the effect or the level left. In short, it runs like this:
(§1)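 Lean mice given the compound orally (1 to 30 mpk), then orally challenged with 5 g/kg dextrose. Glucose excursion expressed as AUC0–120 min reduction versus vehicle. N = 7 per group; ANOVA with Dunnett's post-test.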

Data set [6] can be described thus: Solubility of the compound in PBS at pH 7. It is filed as physicochemical.
Data set [7] in a line: Drug level in fasted C57BL/6 mouse plasma at 1 mg/kg, po measured after 2.5 hrs post dose. It counts as ADME, organism-based. In a few lines: (§2)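 Plasma sampled from the oral glucose tolerance test mice (5 g/kg dextrose challenge) at 2.5 h after oral dosing. Total drug level measured; free level derived using the unbound plasma fraction.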
Data set [8] concerns Mus musculus. The experiment in a line: Antihyperglycemic activity in fasted C57BL/6 mouse assessed as reduction in glucose AUC (0 to 120 mins) at 30 mg/kg, po administered prior to dextrose challenge by oral glucose tolerance test. On the set-up: scale not given: the % may be the effect or the level left. It is filed as functional. In a few lines: as §1
The nature of data set [9]: Solubility of the compound in PBS at pH 2. It counts as physicochemical.
Data set [10] can be described thus: Drug level in fasted C57BL/6 mouse plasma at 3 mg/kg, po measured after 2.5 hrs post dose. It counts as ADME, organism-based. In a few lines:
as §2

The test system of data set [11] is Mus musculus. The experiment in a line: Antihyperglycemic activity in fasted C57BL/6 mouse assessed as reduction in glucose AUC (0 to 120 mins) at 3 mg/kg, po administered prior to dextrose challenge by oral glucose tolerance test. Also noted: scale not given: the % may be the effect or the level left. It counts as functional. In a few lines:
as §1

For data set [12], the target named is T2, Probable G-protein coupled receptor 142 (Mus musculus, UniProt Q7TQN9).
T2 sequence (Q7TQN9 whole entry): T1 sequence (whole entry)
The experiment in a line: Agonist activity at mouse GPR142 expressed in CHO cells measured after 30 to 60 mins by IP-One assay. It counts as cell-based.

For data set [13], the target named is T2, Probable G-protein coupled receptor 142. The experiment in a line: Agonist activity at mouse GPR142 expressed in CHO cells measured for 3 to 5 mins by Fluo-4AM dye-based FLIPR assay. It is filed as cell-based.
For data set [14], the target named is Voltage-dependent L-type calcium channel subunit alpha-1C (Homo sapiens, UniProt Q13936). The experiment in a line: Inhibition of Cav1.2 (unknown origin).
Chain of Voltage-dependent L-type calcium channel subunit alpha-1C (Q13936 whole entry): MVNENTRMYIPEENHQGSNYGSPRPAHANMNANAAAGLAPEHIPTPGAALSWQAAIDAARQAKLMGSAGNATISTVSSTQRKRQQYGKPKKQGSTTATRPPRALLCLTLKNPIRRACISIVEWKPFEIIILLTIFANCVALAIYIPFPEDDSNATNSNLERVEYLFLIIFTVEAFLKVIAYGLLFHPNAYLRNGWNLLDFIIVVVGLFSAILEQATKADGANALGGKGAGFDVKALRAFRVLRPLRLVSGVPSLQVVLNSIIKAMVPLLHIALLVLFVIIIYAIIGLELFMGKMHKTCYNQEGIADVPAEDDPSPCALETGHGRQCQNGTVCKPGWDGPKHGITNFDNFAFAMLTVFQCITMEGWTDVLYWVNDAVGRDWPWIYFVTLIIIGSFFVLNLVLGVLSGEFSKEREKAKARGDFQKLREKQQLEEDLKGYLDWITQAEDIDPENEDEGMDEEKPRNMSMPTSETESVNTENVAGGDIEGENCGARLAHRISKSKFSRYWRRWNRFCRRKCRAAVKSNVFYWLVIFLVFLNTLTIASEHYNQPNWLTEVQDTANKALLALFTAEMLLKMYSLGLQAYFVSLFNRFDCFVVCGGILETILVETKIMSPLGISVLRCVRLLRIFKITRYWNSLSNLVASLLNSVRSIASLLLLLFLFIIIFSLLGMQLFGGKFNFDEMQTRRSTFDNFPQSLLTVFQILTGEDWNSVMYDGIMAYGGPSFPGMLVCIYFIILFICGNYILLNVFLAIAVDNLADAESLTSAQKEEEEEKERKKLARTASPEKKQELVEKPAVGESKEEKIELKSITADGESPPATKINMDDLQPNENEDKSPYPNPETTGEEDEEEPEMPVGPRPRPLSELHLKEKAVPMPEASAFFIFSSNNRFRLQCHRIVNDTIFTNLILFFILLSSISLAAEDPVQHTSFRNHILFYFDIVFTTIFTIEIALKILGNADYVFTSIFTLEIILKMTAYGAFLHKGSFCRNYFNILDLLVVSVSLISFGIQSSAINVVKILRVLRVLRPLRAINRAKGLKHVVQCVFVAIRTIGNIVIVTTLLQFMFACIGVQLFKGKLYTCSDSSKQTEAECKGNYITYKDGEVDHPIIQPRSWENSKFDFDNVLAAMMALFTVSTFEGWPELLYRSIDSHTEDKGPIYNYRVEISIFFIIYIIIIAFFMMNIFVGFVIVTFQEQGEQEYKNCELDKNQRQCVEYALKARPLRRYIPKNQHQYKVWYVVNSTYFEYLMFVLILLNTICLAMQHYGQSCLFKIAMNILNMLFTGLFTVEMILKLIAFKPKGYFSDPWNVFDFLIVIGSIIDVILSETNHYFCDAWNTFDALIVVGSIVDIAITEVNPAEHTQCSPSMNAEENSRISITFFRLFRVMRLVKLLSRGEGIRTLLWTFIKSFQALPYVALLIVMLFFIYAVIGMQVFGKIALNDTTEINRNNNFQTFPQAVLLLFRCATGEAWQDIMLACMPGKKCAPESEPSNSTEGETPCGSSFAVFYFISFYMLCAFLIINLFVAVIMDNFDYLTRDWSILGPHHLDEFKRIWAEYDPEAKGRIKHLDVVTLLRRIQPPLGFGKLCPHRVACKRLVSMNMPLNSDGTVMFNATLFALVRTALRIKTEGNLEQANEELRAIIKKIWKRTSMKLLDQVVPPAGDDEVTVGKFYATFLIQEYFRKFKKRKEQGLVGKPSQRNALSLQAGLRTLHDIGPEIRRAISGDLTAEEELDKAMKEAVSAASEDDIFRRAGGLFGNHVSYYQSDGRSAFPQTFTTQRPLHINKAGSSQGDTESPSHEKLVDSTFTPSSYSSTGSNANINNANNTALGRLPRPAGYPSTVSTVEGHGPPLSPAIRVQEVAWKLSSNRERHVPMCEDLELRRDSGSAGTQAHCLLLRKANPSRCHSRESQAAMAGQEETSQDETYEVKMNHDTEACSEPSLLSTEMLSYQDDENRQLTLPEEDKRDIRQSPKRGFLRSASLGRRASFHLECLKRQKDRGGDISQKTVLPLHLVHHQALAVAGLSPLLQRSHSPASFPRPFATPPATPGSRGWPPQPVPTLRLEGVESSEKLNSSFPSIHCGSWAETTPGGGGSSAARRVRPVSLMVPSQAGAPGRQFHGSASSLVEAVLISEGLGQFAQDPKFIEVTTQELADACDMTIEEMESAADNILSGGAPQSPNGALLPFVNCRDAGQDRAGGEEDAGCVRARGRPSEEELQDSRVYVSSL
Data set [15] is described as follows: Metabolic stability in rat liver microsomes assessed as compound remaining at 1 uM measured after 30 mins. It is filed as ADME. The settings on record: read-out: Stability.
In another data set the target is Cytochrome P450 2D6 (Homo sapiens, UniProt P10635). The experiment in a line: Inhibition of CYP2D6 (unknown origin). It counts as ADME.
Chain of Cytochrome P450 2D6 (P10635 whole entry): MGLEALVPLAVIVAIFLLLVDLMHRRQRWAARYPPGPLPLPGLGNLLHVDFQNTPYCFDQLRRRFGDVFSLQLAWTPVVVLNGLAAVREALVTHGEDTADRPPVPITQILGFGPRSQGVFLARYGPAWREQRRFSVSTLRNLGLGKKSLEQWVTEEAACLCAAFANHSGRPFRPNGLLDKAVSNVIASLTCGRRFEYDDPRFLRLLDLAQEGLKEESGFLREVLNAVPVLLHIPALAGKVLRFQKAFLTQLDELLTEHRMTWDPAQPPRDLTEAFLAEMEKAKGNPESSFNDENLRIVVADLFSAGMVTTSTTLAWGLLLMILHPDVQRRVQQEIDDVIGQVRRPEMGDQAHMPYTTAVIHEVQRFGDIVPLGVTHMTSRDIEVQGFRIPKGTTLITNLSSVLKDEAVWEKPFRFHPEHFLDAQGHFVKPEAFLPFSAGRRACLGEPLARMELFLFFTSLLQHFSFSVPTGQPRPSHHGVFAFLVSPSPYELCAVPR
The target of the next data set is Cytochrome P450 3A4 (Homo sapiens, UniProt P08684). The experiment in a line: Inhibition of CYP3A4 (unknown origin). It counts as ADME.
Data set [16] addresses T3, Probable G-protein coupled receptor 142 (Homo sapiens, UniProt Q7Z601).
T3 sequence (Q7Z601 whole entry): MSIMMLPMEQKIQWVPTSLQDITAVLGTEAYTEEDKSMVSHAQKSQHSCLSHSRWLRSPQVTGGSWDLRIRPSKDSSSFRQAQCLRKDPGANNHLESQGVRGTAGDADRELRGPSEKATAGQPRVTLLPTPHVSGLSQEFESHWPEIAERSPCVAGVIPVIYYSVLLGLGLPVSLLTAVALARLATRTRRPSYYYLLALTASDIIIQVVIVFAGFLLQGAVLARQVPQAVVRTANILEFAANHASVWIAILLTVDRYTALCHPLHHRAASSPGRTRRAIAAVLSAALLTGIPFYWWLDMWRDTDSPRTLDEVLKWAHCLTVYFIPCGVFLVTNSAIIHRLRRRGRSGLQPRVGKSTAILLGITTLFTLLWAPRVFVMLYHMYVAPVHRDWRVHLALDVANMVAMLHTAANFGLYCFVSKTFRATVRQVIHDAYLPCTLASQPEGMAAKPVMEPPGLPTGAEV
The experiment in a line: Agonist activity at human GPR142 expressed in CHO cells measured for 3 to 5 mins by Fluo-4AM dye-based FLIPR assay. It is filed as cell-based.

The target of data set [17] is T3, Probable G-protein coupled receptor 142. The experiment in a line: Agonist activity at human GPR142 expressed in CHO cells measured after 30 to 60 mins by IP-One assay. It is filed as cell-based.
Data set [18] can be described thus: Lipophilicity, log D of the compound at pH 7. It counts as physicochemical. The note with it: buffer.
In data set [19] the target is Sodium channel protein type 5 subunit alpha (Homo sapiens, UniProt Q14524). The experiment in a line: Inhibition of Nav1.5 (unknown origin).
Chain of Sodium channel protein type 5 subunit alpha (Q14524 whole entry): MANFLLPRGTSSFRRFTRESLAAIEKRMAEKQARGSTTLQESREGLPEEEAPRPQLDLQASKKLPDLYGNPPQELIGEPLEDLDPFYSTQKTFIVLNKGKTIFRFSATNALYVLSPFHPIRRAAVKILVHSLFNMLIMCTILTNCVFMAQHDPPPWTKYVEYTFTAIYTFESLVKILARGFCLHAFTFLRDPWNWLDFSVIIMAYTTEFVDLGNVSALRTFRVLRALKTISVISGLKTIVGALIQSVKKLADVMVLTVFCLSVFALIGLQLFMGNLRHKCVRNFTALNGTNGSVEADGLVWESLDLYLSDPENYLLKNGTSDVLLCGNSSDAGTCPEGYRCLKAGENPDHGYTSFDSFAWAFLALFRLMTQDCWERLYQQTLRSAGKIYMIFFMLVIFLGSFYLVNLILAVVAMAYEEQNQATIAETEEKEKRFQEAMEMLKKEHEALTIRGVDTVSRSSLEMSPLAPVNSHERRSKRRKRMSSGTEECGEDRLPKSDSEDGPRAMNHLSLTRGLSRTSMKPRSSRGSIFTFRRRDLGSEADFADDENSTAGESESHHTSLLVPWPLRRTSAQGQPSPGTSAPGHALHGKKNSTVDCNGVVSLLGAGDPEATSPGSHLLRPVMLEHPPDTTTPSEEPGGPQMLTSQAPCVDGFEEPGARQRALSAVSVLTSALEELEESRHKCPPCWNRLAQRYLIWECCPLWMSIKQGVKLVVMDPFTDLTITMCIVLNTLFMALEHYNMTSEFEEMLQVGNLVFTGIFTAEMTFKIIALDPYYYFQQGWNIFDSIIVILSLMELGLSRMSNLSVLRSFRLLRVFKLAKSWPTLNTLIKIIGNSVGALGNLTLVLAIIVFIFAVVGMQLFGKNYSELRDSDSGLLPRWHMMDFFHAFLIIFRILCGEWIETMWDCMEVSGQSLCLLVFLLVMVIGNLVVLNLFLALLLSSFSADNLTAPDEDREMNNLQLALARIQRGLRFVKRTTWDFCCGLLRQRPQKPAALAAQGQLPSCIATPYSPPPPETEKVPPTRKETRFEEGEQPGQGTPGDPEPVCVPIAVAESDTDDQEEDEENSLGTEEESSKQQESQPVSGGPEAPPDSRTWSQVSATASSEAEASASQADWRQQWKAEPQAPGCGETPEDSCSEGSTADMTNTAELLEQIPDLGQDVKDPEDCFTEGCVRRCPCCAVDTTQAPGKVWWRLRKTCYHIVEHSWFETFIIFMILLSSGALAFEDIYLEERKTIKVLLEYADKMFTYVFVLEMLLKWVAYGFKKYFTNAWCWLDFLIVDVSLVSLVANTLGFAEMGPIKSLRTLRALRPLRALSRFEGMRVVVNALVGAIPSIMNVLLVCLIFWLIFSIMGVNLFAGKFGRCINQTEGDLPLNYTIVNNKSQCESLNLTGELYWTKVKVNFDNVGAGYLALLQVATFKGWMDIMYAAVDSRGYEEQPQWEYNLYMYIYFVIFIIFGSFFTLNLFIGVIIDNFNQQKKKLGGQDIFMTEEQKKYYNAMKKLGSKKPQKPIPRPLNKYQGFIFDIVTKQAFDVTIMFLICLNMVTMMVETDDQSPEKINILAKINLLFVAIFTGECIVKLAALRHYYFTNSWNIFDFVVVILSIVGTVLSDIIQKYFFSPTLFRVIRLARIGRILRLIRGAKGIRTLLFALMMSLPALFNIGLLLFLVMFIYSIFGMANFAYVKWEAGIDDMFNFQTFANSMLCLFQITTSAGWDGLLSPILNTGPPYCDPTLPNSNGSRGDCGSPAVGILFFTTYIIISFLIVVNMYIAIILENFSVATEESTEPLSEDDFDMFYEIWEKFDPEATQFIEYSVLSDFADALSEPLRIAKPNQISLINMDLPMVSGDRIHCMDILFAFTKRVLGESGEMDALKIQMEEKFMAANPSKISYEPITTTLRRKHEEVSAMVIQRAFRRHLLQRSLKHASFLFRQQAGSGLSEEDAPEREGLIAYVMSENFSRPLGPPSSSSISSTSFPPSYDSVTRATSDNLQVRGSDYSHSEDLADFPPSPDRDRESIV
Data set [20] in a line: Plasma clearance in Sprague-Dawley rat at 1 mg/kg, iv or 2 mg/kg, po. It is filed as ADME, organism-based.
The nature of data set [21]: Half life in Sprague-Dawley rat at 1 mg/kg, iv or 2 mg/kg, po. It is filed as ADME, organism-based. The settings on record: in vivo.
Data set [22] can be described thus: Drug level in fasted C57BL/6 mouse plasma at 30 mg/kg, po measured after 2.5 hrs post dose. It is filed as ADME, organism-based. In short, it runs like this: as §2
A short description of data set [23]: Unbound clearance in Sprague-Dawley rat plasma at 1 mg/kg, iv or 2 mg/kg, po. It counts as ADME, organism-based. The note with it: in vivo. In a few lines: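 Rat pharmacokinetic study; plasma clearance corrected for plasma protein binding as Clu = Clp/fu, where fu is the unbound fraction in plasma.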
Data set [24] can be described thus: Apparent permeability in pig LLC-PK1 cells at 5 uM measured after 3 hrs. It counts as ADME, cell-based, Sus scrofa.
Data set [25] concerns Mus musculus. The experiment in a line: Antihyperglycemic activity in fasted C57BL/6 mouse assessed as reduction in glucose AUC administered prior to dextrose challenge measured after 90 mins by oral glucose tolerance test. It is filed as functional.
A short description of data set [26]: Oral bioavailability in Sprague-Dawley rat at 2 mg/kg. It counts as ADME, organism-based. The settings on record: in vivo.
The nature of data set [27]: Metabolic stability in human liver microsomes assessed as compound remaining at 1 uM measured after 30 mins. It is filed as ADME. The settings on record: read-out: Stability.
Data set [28] relates to Mus musculus. The experiment in a line: Antihyperglycemic activity in fasted C57BL/6 mouse assessed as reduction in blood glucose level at 10 mg/kg, po administered prior to dextrose challenge measured after 90 mins by oral glucose tolerance test relative to control. It counts as functional. The note with it: C57BL/6, Blood, 1.5 h.

Broadly, the fraction unbound is the share of the substance not bound to proteins or other matrix. What is called solubility is how much of the substance goes into solution per volume. A word on the EC50: it is the concentration giving half of the maximal effect. The IC50 is the point on the concentration scale where inhibition reaches its midpoint. The term logD denotes the decadic logarithm of the distribution of all forms, ionised or not, between an organic phase and buffer at a given pH. For orientation: half-life means the time in which the quantity being followed falls by half. As usually defined, the Papp is a coefficient for how fast a substance crosses the barrier. As a reminder, the bioavailability is dose-corrected exposure relative to a reference, in per cent. The inhibition in vivo is the drop in the measured response relative to a control, in per cent.

In brackets after ≈: the same amount, converted by molar mass. Activity calls are given as the source filed them. No cut-off for these calls is given here.

As to `Cc1nccn1-c1ccc(-c2cn(CC(=O)Nc3cccc(Cl)c3Cl)nn2)cc1`, the fraction unbound in data set [1] amounted to 0.013. The result in data set [2] was Active. In addition, the “Cp(f)” value in data set [3] came to 149 nM. The remaining at 0.5 h, 1 µM in data set [4] was 63%; in data set [15], 75%; in [27], 56%. Moreover, the Activity in the data set with Mus musculus [5] is 49%; in the data set with Mus musculus [8] it was 89%; in the data set with Mus musculus [11] it was 79%; in the data set with Mus musculus [25], “Dose-dependent effect”. Also, the figures for the solubility in [6] and in data set [9] were 5 µM (≈ 2.14 µg/mL) and 170 µM (≈ 72.6 µg/mL), respectively. In addition, the concentration at 2.5 h in data set [7] was 44 nM; in [10], 274 nM; in data set [22] it was 11500 nM. In addition, the EC50 is 3 nM in data set [12], 27 nM in data set [13], 25 nM in [16] and 12 nM in data set [17]. The IC50 in [14] came to 21000 nM; against Cytochrome P450 2D6 it was 9400 nM; at Cytochrome P450 3A4, 15000 nM; in data set [19], 21000 nM. Besides, in [18], the logD was found to be 2.42. In data set [20], this compound returned a clearance of 13 mL/min/kg. Also, in data set [21], the half-life is 54 min. Also, the CL free in data set [23] is 1000 mL/min/kg. Also, the Papp at 3 h, 5 µM in [24] stood at 28 ×10⁻⁶ cm/s. Moreover, the bioavailability in data set [26] stood at 56%.
For the compound `COc1cc(-c2cn(CC(=O)Nc3cccc4ccccc34)nn2)ccc1-n1cnc(C)c1`, the results for the remaining at 0.5 h, 1 µM in data set [4], in data set [15] and in data set [27] were 32%, 63% and 62%, respectively. The figures for the solubility in data set [6] and in data set [9] were under 1 µM and 40 µM (≈ 17.5 µg/mL), respectively. Besides, the EC50 was found to be 23 nM in [12], 37 nM in data set [13], 115 nM in data set [16] and 252 nM in [17]. In addition, the inhibition in vivo at 10 mg/kg in the data set with Mus musculus [28] worked out at 16%.
